Assay outcomes (PubChem)
Sampled rows, rich in hits. Any-hit rate of the full collection: about 1.8%.
TCR CD3 inh = inhibitors of human TCR-CD3 interaction, primary screen, biochemical, fluorescence, TAMRA-labeled TCR probe. T-cell receptor (TCR). inhibition, % at 9.4 µM. hit rate 0.37% among 360,000. AID 651800, 2012; in the data active = inhibition above about 19%;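 also: recombinant mutant TCR 2C K166C tagged with TAMRA read by polarization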
ARNT TACC3 PPI = disruptors of ARNT/TACC3 protein interaction, primary screen, biochemical, AlphaScreen, single concentration | hit rate 0.66% among 390,000 | inhibition, % at 9.99 µM | AlphaScreen His-ARNT PAS-B/GST-TACC3 binding, luminescence; TACC3 fragment carries E629A point mutation;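 active = mean inhibition of replicates at least 50% and at least half of replicates each reaching 50%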
mABHD4 FP = ABHD4 inhibitors, primary screen, biochemical, fluorescence polarization, mouse. purified mABHD4, FP-Rh probe fluorescence polarization. inhibition, % at 8.92 µM. hit rate 0.54% among 370,000. AID 720543, 2013;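 active = inhibition exceeding the mean over every tested compound plus 3 SD, cut at about 30% in these data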
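Test system: mABHD4 protein; Read-out basis: % inhibition; Incubation: 45 min + 60 min at 25 °C; Repeats: single replicate; Technique: fluorescence polarization with parallel and perpendicular emission, 525/598 nm; Compound: 8.92 µM, single dose; Benchmarks: full inhibition S159A mutant plus DMSO, zero as sample-well median.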
SIAE inh = human SIAE inhibitors, primary screen, biochemical, fluorescence polarization, FP-Rh probe, 1536-well HTS; Sialate O-acetylesterase (Homo sapiens), Q9HAT2; SIAE FP-Rh probe binding; inhibition, % at 9.66 µM; hit rate 0.69% among 370,000; AID 1053197, 2014;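 active = inhibition above a cutoff: mean of compounds within the control limits plus 3 SD of those, cut at about 17% in these data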
HTRA1 inh = HTRA1 serine protease inhibitors, primary screen, biochemical, fluorescence polarization, HTS; recombinant HTRA1, FP-rhodamine activity-based probe; inhibition, % at 5.96 µM; hit rate 0.5% among 340,000; AID 504803, 2011; in the data active = inhibition above about 36%
Target sequence (Q92743 whole entry, looked up): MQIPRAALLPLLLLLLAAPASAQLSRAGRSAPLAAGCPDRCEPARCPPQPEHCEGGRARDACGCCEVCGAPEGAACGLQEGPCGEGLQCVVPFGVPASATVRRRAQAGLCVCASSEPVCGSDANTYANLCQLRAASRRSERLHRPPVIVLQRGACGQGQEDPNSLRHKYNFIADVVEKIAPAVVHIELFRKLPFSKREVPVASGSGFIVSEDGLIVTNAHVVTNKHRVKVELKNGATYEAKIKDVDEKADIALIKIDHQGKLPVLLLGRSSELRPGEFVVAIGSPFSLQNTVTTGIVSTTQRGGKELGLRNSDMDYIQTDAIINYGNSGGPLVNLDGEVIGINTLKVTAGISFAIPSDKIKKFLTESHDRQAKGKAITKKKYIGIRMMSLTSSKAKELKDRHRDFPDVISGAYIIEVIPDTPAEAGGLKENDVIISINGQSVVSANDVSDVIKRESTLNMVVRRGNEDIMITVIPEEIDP
HTRA1 inh conf = HTRA1 protease inhibitors, retest, confirmation, biochemical, fluorescence polarization | inhibition, % at 5.96 µM | recombinant HTRA1, FP-rhodamine activity-based probe | hit rate 66% among 1,600 | shares compounds with HTRA1 inh;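 active = mean inhibition over three repeats above a set limit taken from the earlier primary screen, cut at about 37% in these data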;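 also: inhibitors block probe binding so polarization drops and inhibition rises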
A number is an active result; n = inactive; x = no result shown; + = active, no number.

SMILES	TCR CD3 inh	ARNT TACC3 PPI	mABHD4 FP	SIAE inh	HTRA1 inh	HTRA1 inh conf
Cc1noc(C)c1NC(=O)N(C)C[C@@H]1OCCCC[C@@H](C)Oc2ccc(NC(=O)c3ccncc3)cc2C(=O)N([C@H](C)CO)C[C@H]1C	x	n	x	x	x	x
C=CCn1c(C)cc(-c2csc(N)n2)c1C	n	n	n	n	60	n
CCOC(=O)c1cnc[nH]c1=O	n	n	n	n	n	x
O=C([C@H]1[C@H](CO)[C@H]2Cn3c(cccc3=O)[C@H]2N1Cc1ccncc1)N1CCCCC1	x	n	x	x	x	x
CCOc1cc(/C=N/NC(=O)c2c(-c3ccccc3)noc2C)ccc1O	n	x	n	n	n	x
CC(=O)N(C)C[C@H]1Oc2cc(-c3cncnc3)ccc2S(=O)(=O)N([C@H](C)CO)C[C@@H]1C	x	n	x	x	x	x
O=C(N[C@H]1CC[C@H](CC(=O)N2CCCCC2)O[C@H]1CO)c1ccc2c(c1)OCO2	x	n	x	x	x	x
Cc1cc(C)nc(Nc2ccc(N3CCCC3)cc2)n1	n	n	n	n	40.4	40.1
Cc1cc(C)cc(-n2c(C)c3c(C)nnc(C)c3c2C)c1	n	n	n	n	40	n
CCCCCCCCCCCCCCCC[N+](C)(C)Cc1ccc(F)cc1	n	n	44	n	64	64
O=C(CSc1nc2nn(-c3ccccc3)c(=O)c-2c2n1CCCCC2)c1ccc(O)c(O)c1	x	n	x	x	74	97
C[C@@H]1CN([C@H](C)CO)C(=O)c2cc(NC(=O)C3CCCCC3)ccc2O[C@@H](C)CCCCO[C@H]1CN(C)Cc1ccc(C(=O)O)cc1	x	n	x	x	x	x
C[C@@H]1CN([C@H](C)CO)C(=O)c2cc(NS(=O)(=O)c3cn(C)cn3)ccc2O[C@@H]1CN(C)C(=O)Nc1cccc2ccccc12	x	n	x	x	x	x
O=C(c1ccc(-c2cc(O)c3ncccc3c2)cc1)N1CCNCC1	n	66	n	n	63	50
COCC(=O)Nc1ccc2c(c1)C(=O)N(C)C[C@H](OC)[C@@H](C)CN(Cc1cncnc1)[C@H](C)CO2	x	n	x	x	x	x
Cc1nn(Cc2ccccc2)c2c1C(c1ccncc1)C(C#N)=C(N)O2 (stereo unspecified)	n	n	n	n	n	x
COc1ccc(NC(=O)N(C)C[C@@H]2Oc3c(NC(=O)c4ccncc4)cccc3C(=O)N([C@@H](C)CO)C[C@@H]2C)cc1	x	n	x	x	x	x
CC(C)c1ccc(/C=C(\NC(=O)c2ccccc2)C(=O)NCCCn2ccnc2)cc1	n	x	n	n	n	x
O=C(NCCc1ccc(O)c(O)c1)C1COc2ccccc2O1 (stereo unspecified)	n	x	n	n	40	61
COc1cc(C(C(=O)NC(C)(C)C)N(C(=O)CNC(=O)c2cccs2)c2ccc(C(C)C)cc2)cc(OC)c1OC (stereo unspecified)	n	n	n	n	39.3	48.9
C[C@H]1CN([C@@H](C)CO)C(=O)c2cc(NC(=O)NC3CCCCC3)ccc2O[C@H]1CN(C)C	x	n	x	x	x	x
O=C(NC(=S)NNC(=O)c1cc2ccccc2cc1O)c1ccco1	n	n	n	n	45	n
CCc1noc(C)c1C(=O)Oc1ccc(N(C)S(=O)(=O)c2ccccc2)cc1	n	n	n	n	36.4	n
O=C(C[C@H]1CC[C@@H]2[C@H](COC[C@@H](O)CN2CC2CCOCC2)O1)NCC1CC1	x	n	x	x	x	x
C=CCNC(=S)NNC(=O)c1cccn(Cc2ccc(Cl)c(Cl)c2)c1=O	n	n	n	n	n	x
SMILES	TCR CD3 inh	ARNT TACC3 PPI	mABHD4 FP	SIAE inh	HTRA1 inh	HTRA1 inh conf
Brc1csc(/C=N/Nc2nc3ccccc3s2)c1	n	x	n	n	40.0	n
COC(=O)CCC(=O)OC1(C)C(=O)C2=CN(c3ccc(OC)cc3)C(c3ccc(OC)cc3)=CC2=C(Br)C1=O (stereo unspecified)	x	n	x	x	52.8	62.8
O=C(CN1CCOCC1)N[C@@H]1CC[C@@H](CCNC(=O)C2CCCC2)O[C@@H]1CO	x	n	x	x	x	x
Cc1ccc(N=Cc2ccc[nH]2)c(O)c1	n	n	n	n	44	n
C[C@H]1CN([C@@H](C)CO)C(=O)c2cc(NC(=O)Cn3cnnn3)ccc2O[C@@H]1CN(C)C(=O)Nc1cccc2ccccc12	x	n	x	x	x	x
Cc1cc2c(N=O)c(NO)ccc2[nH]1	x	80.3	x	x	40.2	74.2
O=C(CN1C(=O)/C(=C/c2ccccc2)SC1=S)NNC(=O)c1ccccc1O	n	n	n	n	55	42
COc1ccccc1S(=O)(=O)N[C@H]1CC[C@@H](CCn2cc(C3CCCCC3)nn2)O[C@H]1CO	x	n	x	x	x	x
O=C1C=C(O)c2[nH]c(=O)ccc2C1=O	n	36	n	n	47	n
COC(=O)C1=C(O)/C(=C\c2ccc(CNC(=O)C(=O)Nc3ccc(C)cc3)o2)N=C1C	n	x	n	n	45.1	n
CC(C)C#Cc1cnc2c(c1)C(=O)N([C@@H](C)CO)C[C@H](C)[C@@H](CN(C)Cc1ccccc1F)O2	x	n	x	x	x	x
O=C(O)Cc1ccc(N=Nc2c(O)c(C(=O)O)cc3ccccc23)cc1	n	n	n	n	45.4	42.6
O=C(COC(=O)c1nc(Cl)ccc1Cl)Nc1ncc(Cl)cc1Cl	n	n	n	n	63	n
CN(C)C(=O)C[C@@H]1C[C@@H]2c3cc(NS(=O)(=O)c4ccccc4)ccc3O[C@@H]2[C@H](CO)O1	x	n	x	x	x	x
CC1(OC(=O)C2CCCC2)C(=O)C=C2C=C(c3ccsc3)N(CCc3c[nH]c4ccccc34)C=C2C1=O (stereo unspecified)	x	n	x	x	36	n
Cc1cc(=O)[nH]c(N/N=C/c2ccccc2Cl)n1	n	n	n	n	n	x
CCCCC1=CC2=CC(=O)C(C)(OC(=O)CC)C(=O)C2=CN1CCc1c[nH]c2ccccc12 (stereo unspecified)	n	n	n	n	51	36
CCn1c(C)nc2cc(C(=O)NNC(=S)Nc3ccc(C)cc3)ccc21	n	n	n	n	n	x
O=C1S/C(=C\c2ccc(O)c([N+](=O)[O-])c2)C(=O)N1Cc1cccc([N+](=O)[O-])c1	n	x	n	n	x	x
CCOc1cc2c(C#N)c(N(CC)CC)nc(N)c2c(N)n1	n	n	n	n	n	x
Oc1ccc(-c2cn3c(n2)SCC3)cc1	n	n	n	n	n	x
C=CCn1c(C)cc(-c2csc(NC)n2)c1C	n	n	n	n	42	n
